Assay results from ChEMBL document CHEMBL5506034, “Development of Inhibitors, Probes, and PROTAC Provides a Complete Toolbox to Study PARK7 in the Living Cell” (J Med Chem, 2024).
Values belong to the compound of their own block, whether it stands above or below them. Active and inactive are the calls of the source. No cut-off for these calls is given here.

How the values were obtained:
[1] = target: T1, Parkinson disease protein 7 (Homo sapiens) (UniProt Q99497); test: Binding affinity to recombinant human PARK7 incubated for 1 hrs by coomassie staining based SDS-PAGE fluorescence scanning analysis; conditions: dose 0.1-10 µM
T1 sequence (whole entry): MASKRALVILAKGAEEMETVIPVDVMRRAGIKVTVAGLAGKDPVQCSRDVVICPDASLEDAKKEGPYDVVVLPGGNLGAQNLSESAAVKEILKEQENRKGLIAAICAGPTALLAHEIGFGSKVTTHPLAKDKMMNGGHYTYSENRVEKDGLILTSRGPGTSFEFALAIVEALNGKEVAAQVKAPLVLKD

[2] = target: T1, Parkinson disease protein 7 (Homo sapiens); test: Binding affinity to recombinant human PARK7 at 2 uM incubated for 1 hrs by coomassie staining based SDS-PAGE fluorescence scanning analysis relative to control
[3] = system: A549; test: Cellular protein labelling in human A549 cells assessed as unspecific 55-75 kDa band formation at 5 uM by SDS-PAGE based fluorescence scanning immunoblotting analysis; type: functional, cell-based
Procedure, shortened: (§1)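 Probes applied to intact HEK293T or A549 cells at 5 μM final for 24 h, then lysed. Read-out by SDS-PAGE fluorescence scan and immunoblot against PARK7, looking at the ~25 kDa labelled band, PARK7 band shift and extra bands.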

[4] = target: T1, Parkinson disease protein 7 (Homo sapiens); test: Binding affinity to PARK7 in human A549 cells assessed as band shift at 5 uM incubated for 24 hrs by SDS-PAGE based fluorescence scanning immunoblotting analysis; type: cell-based; procedure, shortened: as §1
[5] = Drug penetration in human A549 cells at 5 uM incubated for 1 hrs by DAPI staining based confocal microscopic analysis; type: ADME, cell-based; conditions: a549, 1 h
Procedure, shortened: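 A549 cells incubated with probes at 5 μM final over a time course (1–24 h). For microscopy, cells on coverslips were fixed in 3.7% formaldehyde/PBS for 20 min, mounted with DAPI and imaged by confocal (63× oil). In parallel, cells were lysed for SDS-PAGE fluorescence scan and PARK7 immunoblot.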

[6] = target: T1, Parkinson disease protein 7 (Homo sapiens); test: Binding affinity to PARK7 in A549 cells assessed as band shift at 5 uM incubated for 24 hrs by SDS-PAGE based fluorescence scanning immunoblotting analysis
[7] = system: A549 (Homo sapiens); test: Cellular protein labelling in A549 cells assessed as unspecific 55-75 kDa band formation at 5 uM by SDS-PAGE based fluorescence scanning immunoblotting analysis
[8] = target: T2, Protein cereblon/Parkinson disease protein 7 (Homo sapiens) (UniProt Q96SW2+Q99497); test: PROTAC activity at CRBN/PARK7 in human A549 cells assessed as induction of PARK7 degradation at 5 uM preincubated with (R)-1-cyano-N-(5-(2-fluoro-5-(1H-1,2,3-triazol-1-yl)benzoyl)-4,5,6,7-tetrahydrothiazolo[5,4-c]pyridin-2-yl)pyrrolidine-3-carboxamide for 4 hrs followed by compound addition and measured after 8 hrs by Western blot analysis; type: cell-based
T2 sequence (Q96SW2 whole entry, looked up, one chain of several): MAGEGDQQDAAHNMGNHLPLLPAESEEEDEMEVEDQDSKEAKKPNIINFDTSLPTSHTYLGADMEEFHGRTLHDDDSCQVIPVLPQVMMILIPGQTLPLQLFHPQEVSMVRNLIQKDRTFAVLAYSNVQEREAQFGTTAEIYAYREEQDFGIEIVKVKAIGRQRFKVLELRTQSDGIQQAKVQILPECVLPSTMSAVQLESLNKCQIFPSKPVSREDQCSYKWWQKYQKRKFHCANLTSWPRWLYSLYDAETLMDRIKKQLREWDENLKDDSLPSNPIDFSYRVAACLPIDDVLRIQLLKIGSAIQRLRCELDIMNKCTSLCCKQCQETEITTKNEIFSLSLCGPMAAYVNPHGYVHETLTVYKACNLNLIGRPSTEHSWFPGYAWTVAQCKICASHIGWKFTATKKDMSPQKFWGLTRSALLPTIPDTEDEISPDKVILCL
Procedure, shortened: (§2)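 A549 cells pretreated 4 h with 5 μM pomalidomide, 5 μM PARK7 inhibitor or 10 μM MG-132, then given PROTAC (5 μM) for a further 8 h. PARK7 level assessed by lysis, SDS-PAGE and immunoblot.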

[9] = target: T2, Protein cereblon/Parkinson disease protein 7 (Homo sapiens); test: PROTAC activity at CRBN/PARK7 in human A549 cells assessed as induction of PARK7 degradation at 5 uM preincubated with pomalidomide for 4 hrs followed by compound addition and measured after 8 hrs by Western blot analysis; type: cell-based; procedure, shortened: as §2
[10] = target: T2, Protein cereblon/Parkinson disease protein 7 (Homo sapiens); test: PROTAC activity at CRBN/PARK7 in human A549 cells assessed as induction of PARK7 degradation at 5 uM incubated for 4 to 24 hrs by Western blot analysis; type: cell-based; conditions: time 4-24 hrs
Procedure, shortened: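 A549 cells exposed to PROTAC at 5 μM for varying times across the 4–24 h window. Lysates analysed by SDS-PAGE and anti-PARK7 immunoblot.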

[11] = target: T2, Protein cereblon/Parkinson disease protein 7 (Homo sapiens); test: PROTAC activity at CRBN/PARK7 in human A549 cells assessed as induction of PARK7 degradation at 5 uM preincubated with MG-132 for 4 hrs followed by compound addition and measured after 8 hrs by Western blot analysis; type: cell-based; procedure, shortened: as §2
[12] = target: T2, Protein cereblon/Parkinson disease protein 7 (Homo sapiens); test: PROTAC activity at CRBN/PARK7 in human A549 cells assessed as induction of PARK7 degradation at 0.1 to 5 uM incubated for 8 hrs by Western blot analysis; type: cell-based; conditions: dose 0.1-5 µM
Procedure, shortened: (§3)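 A549 cells treated the day after seeding with PROTAC (0.1–5 μM) for 8 h. Lysates boiled in LDS with β-mercaptoethanol and run on 4–12% Bis-Tris/MOPS SDS-PAGE. PARK7 immunoblotted and normalized to DMSO; three independent biological replicates, mean ± SD, Student's t test.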

[13] = target: T2, Protein cereblon/Parkinson disease protein 7 (Homo sapiens); test: PROTAC activity at CRBN/PARK7 in human NCI-H1299 cells assessed as induction of PARK7 degradation incubated for 8 hrs by Western blot analysis; type: cell-based; conditions: dose 0.1-5 µM
Procedure, shortened: (§4)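 HeLa, H1299 or MCF7 cells (DMEM, 7.5% FBS) treated with a PROTAC concentration series for 8 h. Lysates analysed by SDS-PAGE and anti-PARK7 immunoblot.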

[14] = system: A549; test: Downregulation of DOP1B protein level in human A549 cells at 5 uM incubated for 8 hrs by TMT-based total proteome profiling; type: functional, cell-based
Procedure, shortened: (§5)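 A549 cells treated 2 days after seeding with 5 μM compound, or DMSO, for 8 h. Lysed in 5% SDS buffer; 100 μg protein reduced, alkylated and trypsin-digested. Peptides TMTpro-labelled, pooled, high-pH fractionated and analysed by nano-LC-MS/MS; fold change and p-value taken against DMSO.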

[15] = target: T2, Protein cereblon/Parkinson disease protein 7 (Homo sapiens); test: PROTAC activity at CRBN/PARK7 in human HeLa cells assessed as induction of PARK7 degradation incubated for 8 hrs by Western blot analysis; type: cell-based; conditions: dose 0.1-5 µM; procedure, shortened: as §4
[16] = target: T2, Protein cereblon/Parkinson disease protein 7 (Homo sapiens); test: PROTAC activity at CRBN/PARK7 in human MCF7 cells assessed as induction of PARK7 degradation incubated for 8 hrs by Western blot analysis; type: cell-based; conditions: dose 0.1-5 µM; procedure, shortened: as §4
[17] = target: T2, Protein cereblon/Parkinson disease protein 7 (Homo sapiens); test: PROTAC activity at CRBN/PARK7 in human A549 cells assessed as induction of PARK7 degradation at 5 uM incubated for 8 hrs by TMT-based total proteome profiling; type: cell-based; procedure, shortened: as §5
[18] = system: A549; test: Downregulation of TM7SF3 protein level in human A549 cells at 5 uM incubated for 8 hrs by TMT-based total proteome profiling; type: functional, cell-based; procedure, shortened: as §5
[19] = target: T2, Protein cereblon/Parkinson disease protein 7 (Homo sapiens); test: PROTAC activity at CRBN/PARK7 in human A549 cells assessed as induction of PARK7 degradation at 2 uM incubated for 8 hrs by Western blot analysis; type: cell-based; procedure, shortened: as §3
[20] = target: T1, Parkinson disease protein 7 (Homo sapiens); test: Binding affinity to recombinant human PARK7 at 1 uM incubated for 1 hrs by coomassie staining based SDS-PAGE fluorescence scanning analysis relative to control
[21] = system: A549; test: Cytotoxicity in human A549 cells assessed as reduction in cell viability upto 5 uM incubated for 72 hrs by CellTiter-Blue viability assay; type: toxicity, cell-based; conditions: a549, 72 h
Procedure, shortened: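 A549 cells (5×10^3/well) exposed next day to inhibitor, with DMSO as control. Compound renewed at 36 h, then 36 h more (72 h total). Viability read by CellTiter-Blue, normalized to DMSO and background-corrected.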

[22] = target: Ubiquitin carboxyl-terminal hydrolase isozyme L1 (Homo sapiens) (UniProt P09936); test: Inhibition of UCHL1 in HEK293T cells incubated for 24 hrs by SDS-PAGE based fluorescence scanning Western blot analysis; type: cell-based
Chain of Ubiquitin carboxyl-terminal hydrolase isozyme L1 (Homo sapiens) (P09936 whole entry, looked up): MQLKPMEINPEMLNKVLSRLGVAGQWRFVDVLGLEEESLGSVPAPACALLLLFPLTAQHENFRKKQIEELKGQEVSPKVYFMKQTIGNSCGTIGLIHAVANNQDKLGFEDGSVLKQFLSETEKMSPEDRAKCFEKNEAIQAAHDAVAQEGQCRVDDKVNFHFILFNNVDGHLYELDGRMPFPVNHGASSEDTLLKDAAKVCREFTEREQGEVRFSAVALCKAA

[23] = target: T1, Parkinson disease protein 7 (Homo sapiens); test: Inhibition of PARK7 in HEK293T cells at 0.1 to 20 uM incubated for 24 hrs by SDS-PAGE based fluorescence scanning analysis; type: cell-based; conditions: dose 0.1-20 µM
Procedure, shortened: (§6)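 Live HEK293T cells (DMEM, 7.5% FBS, 37 °C, 5% CO2) exposed to inhibitor for 24 h, then washed and lysed in Tris/NaCl/0.5% Triton X-100/2 mM TCEP pH 7.5 buffer. Lysate labelled with SulfoCy5 probe JYQ-92 (1 μM, 30 min). Residual PARK7 activity read by SDS-PAGE with Cy5-channel fluorescence scan, then immunoblot for PARK7 with β-actin as loading control.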

[24] = target: T1, Parkinson disease protein 7 (Homo sapiens); test: Binding affinity to PARK7 in HEK293T cells assessed as target engagement at 1 to 5 uM incubated for 24 hrs by SDS-PAGE based fluorescence scanning Western blot analysis; type: cell-based; conditions: dose 1-5 µM; procedure, shortened: as §6
[25] = system: A549; test: Effect on PARK7 protein level in human A549 cells at 5 uM incubated for 8 hrs by TMT-based total proteome profiling; type: functional, cell-based; procedure, shortened: as §5
[26] = target: T1, Parkinson disease protein 7 (Homo sapiens); test: Binding affinity to recombinant human PARK7 at 5 uM incubated for 1 hrs by coomassie staining based SDS-PAGE fluorescence scanning analysis relative to control
[27] = target: T1, Parkinson disease protein 7 (Homo sapiens); test: Binding affinity to PARK7 in HEK293T cells assessed as band shift at 5 uM incubated for 24 hrs by SDS-PAGE based fluorescence scanning immunoblotting analysis; type: cell-based; procedure, shortened: as §6

- inhibition [22]: inactive
Compound: N#CN1CC[C@@H](C(=O)Nc2nc3c(s2)CN(C(=O)c2cccc(S(=O)(=O)N4CCOCC4)c2)CC3)C1
- Activity [21]: Non-Toxic

- inhibition [22]: Active
Compound: N#CN1CC[C@@H](C(=O)Nc2nc3c(s2)CN(C(=O)c2cccc(-c4ncon4)c2)CC3)C1

- inhibition [22]: Active
Compound: Cc1csc(-c2cccc(C(=O)N3CCc4nc(NC(=O)[C@@H]5CCN(C#N)C5)sc4C3)c2)n1

- inhibition [22]: Active
Compound: Cc1cc(C(=O)N2CCc3nc(NC(=O)[C@@H]4CCN(C#N)C4)sc3C2)ccc1Br

- inhibition [22]: inactive
Compound: N#CN1CC[C@@H](C(=O)Nc2nc3c(s2)CN(C(=O)c2cc(-n4ccnn4)ccc2F)CC3)C1
- Activity [21]: Non-Toxic
- Activity [14]: Active
- Activity [18]: Active
- Activity [25]: inactive

- inhibition [22]: Active
Compound: N#CN1CC[C@@H](C(=O)Nc2nc3c(s2)CN(C(=O)c2cnc(-c4cccs4)s2)CC3)C1

Further lines, the compound ahead of its results:

Compound: CC[N+]1=C(/C=C/C=C/C=C2/N(CCCCCC(=O)NCCCc3cn(CC(=O)N4CCN(S(=O)(=O)c5cccc(C(=O)N6CCc7nc(NC(=O)[C@@H]8CCN(C#N)C8)sc7C6)c5)CC4)nn3)c3ccc(S(=O)(=O)[O-])cc3C2(C)C)C(C)(C)c2cc(S(=O)(=O)O)ccc21
- Activity [1]: Dose-Dependent Effect
- Activity [2]: 100%
- Activity [3]: Active
- Activity [4]: Active
- Drug uptake [5]: Active
- Activity [6]: Active
- Activity [7]: Active

Compound: N#CN1CC[C@@H](C(=O)Nc2nc3c(s2)CN(C(=O)c2cc(-n4cc(COCCOCCNc5cccc6c5C(=O)N(C5CCC(=O)NC5=O)C6=O)nn4)ccc2F)CC3)C1 (stereo partly specified)
- Activity [8]: inactive
- Activity [9]: inactive
- Activity [10]: Active
- Activity [11]: inactive
- Activity [12]: Active
- Activity [13]: Dose-Dependent Effect
- Activity [14]: Active
- Activity [15]: Dose-Dependent Effect
- Activity [16]: Dose-Dependent Effect
- Activity [17]: Active
- Activity [18]: Active

Compound: N#CN1CC[C@@H](C(=O)Nc2nc3c(s2)CN(C(=O)c2cccc(S(=O)(=O)N4CCN(C(=O)Cn5cc(COCCOCCOCCNc6cccc7c6C(=O)N(C6CCC(=O)NC6=O)C7=O)nn5)CC4)c2)CC3)C1 (stereo partly specified)
- Activity [12]: inactive

Compound: N#CN1CC[C@@H](C(=O)Nc2nc3c(s2)CN(C(=O)c2cccc(S(=O)(=O)N4CCN(C(=O)Cn5cc(COCCOCCNc6cccc7c6C(=O)N(C6CCC(=O)NC6=O)C7=O)nn5)CC4)c2)CC3)C1 (stereo partly specified)
- Activity [12]: inactive

Compound: N#CN1CC[C@@H](C(=O)Nc2nc3c(s2)CN(C(=O)c2cc(-n4cc(COCCOCCOCCNc5cccc6c5C(=O)N(C5CCC(=O)NC5=O)C6=O)nn4)ccc2F)CC3)C1 (stereo partly specified)
- Activity [19]: Active

Compound: CC[N+]1=C(/C=C/C=C/C=C2/N(CCCCCC(=O)NCCCc3cn(-c4ccc(F)c(C(=O)N5CCc6nc(NC(=O)[C@@H]7CCN(C#N)C7)sc6C5)c4)nn3)c3ccc(S(=O)(=O)O)cc3C2(C)C)C(C)(C)c2cc(S(=O)(=O)[O-])ccc21
- Activity [1]: Dose-Dependent Effect
- Activity [20]: 100%
- Activity [3]: Active
- Activity [4]: Active
- Drug uptake [5]: Active
- Activity [6]: Active
- Activity [7]: Active

Compound: N#CN1CC[C@@H](C(=O)Nc2nc3c(s2)CN(C(=O)CN=[N+]=[N-])CC3)C1
- inhibition [23]: inactive

Compound: CC(=O)N1CCN(S(=O)(=O)c2cccc(C(=O)N3CCc4nc(NC(=O)[C@@H]5CCN(C#N)C5)sc4C3)c2)CC1
- inhibition [22]: inactive
- Activity [24]: Active

Compound: CC1=CC(C)=[N+]2C1=C(CCCCc1cn(CC(=O)N3CCN(S(=O)(=O)c4cccc(C(=O)N5CCc6nc(NC(=O)[C@@H]7CCN(C#N)C7)sc6C5)c4)CC3)nn1)c1c(C)cc(C)n1[B-]2(F)F
- Activity [1]: Dose-Dependent Effect
- Activity [26]: 100%
- Activity [27]: inactive
- Activity [4]: inactive
